HIV Rev-RRE inh: HIV-1 Rev-RRE binding inhibitors, primary screen, biochemical, FRET, protein-RNA interaction | actives 0.79% (n = 97,000) | inhibition, % at 8 µM | Rev peptide-RRE RNA binding | AID 704, 2007 | P05866;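 active = inhibition above the screen-wide mean plus 3 SD, cut at about 35% in these data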;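 also: 0% = median DMSO wells and 100% = median Neomycin B control wells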
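assay system = Cy5-tagged RRE RNA duplex with fluorescein-tagged Rev peptide | incubation = 5 + 15 min at 25 °C | also added = labelled Rev peptide | measure = % inhibition of FRET ratio versus controls | benchmarks = DMSO wells as 0% and neomycin B wells as 100% inhibition | measured by = FRET fluorescence readout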
FAK blocker: FAK kinase inhibitors, primary screen, biochemical | Focal adhesion kinase 1 (Homo sapiens), Q05397 | biochemical FAK kinase activity assay | inhibition, %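 (tested at 7 µM)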 | actives 0.84% (n = 97,000) | AID 727, 2007; in the data active = inhibition above about 19%;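 also: 0% = DMSO and 100% = reference compound high control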
PLK1 PBD inh: Plk1 polo box domain binding inhibitors, primary screen, biochemical, fluorescence polarization; AID 693, 2007; actives 0.13% (n = 97,000); Serine/threonine-protein kinase PLK1 (Homo sapiens), P53350; inhibition, %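 (tested at about 20 µM)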; Plk1 PBD phosphopeptide binding; in the data active = inhibition above about 34%, passing the limit was not always enough
Cav3 T inh: Cav3.2 calcium influx blockers – cell-based, Fluo-4 calcium fluorescence, FDSS, MLSMR library, primary screen | Voltage-dependent T-type calcium channel subunit alpha-1H (Homo sapiens), O95180 | actives 4% (n = 100,000) | Cav3.2-expressing cells; active compounds read low | B-score at 10 µM | AID 449739, 2010;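 active = single-dose well whose peak fluorescence ratio is a statistical outlier from its plate by either plate-standardised score or position-corrected B-score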
PLK1 kinase inh: human PLK1 kinase inhibitors, primary screen, biochemical, TR-FRET. Serine/threonine-protein kinase PLK1 (Homo sapiens), P53350. recombinant PLK1 kinase, TR-FRET peptide phosphorylation. inhibition, % at 10 µM. actives 0.53% (n = 97,000);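 active = inhibition of 50% or more in the single-concentration screen; inactive = inhibition below 50%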;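 also: 0% = DMSO max control and 100% = H-89 dihydrochloride min control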
EphB4 antag: EphB4-ephrin-B2 interaction antagonists, primary screen, biochemical, TNYL-RAW peptide probe, fluorescence polarization; Ephrin type-B receptor 4 (Homo sapiens), P54760; EphB4 LBD / TNYL-RAW-Alexa532 peptide; inhibition, % at 7 µM; actives 0.15% (n = 97,000);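 active = inhibition above the screen-wide mean inhibition plus 3 SD, cut at about 15% in these data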;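 also: 0% = DMSO wells and 100% = excess unlabeled TNYL-RAW peptide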
* marks the source's active call; other numbers are inactive results; · = no result shown; [ ] = dose if it differs, or a comment. A selection: hits, their analogues and other compounds. The true share with any hit is near 5.3%.

SMILES	HIV Rev-RRE inh	FAK blocker	PLK1 PBD inh	Cav3 T inh	PLK1 kinase inh	EphB4 antag
COc1cc(C)c(C(=O)Oc2cc(C)c(C(=O)O)c(O)c2C)c(OC)c1C	·	·	·	-4.36*	·	·
Fc1ccc(N2CCN(c3ccc4c(C(F)(F)F)cc(C(F)(F)F)nc4n3)CC2)cc1	-0.9	1.3	-9.3	-4*	-9.8	-7.7
Cc1nn(Cc2cccc(F)c2)c(C)c1NC(=O)c1ccc(COc2ccccc2Cl)cc1	4.6	1.9	1.7	-4.56*	-11.5	6.6
Cc1ccc2[nH]c(=O)c(CN(CCc3ccccc3)Cc3nnnn3CC3CCCO3)cc2c1 (centres undefined)	6.7	6.8	13.8	-3.65*	-9.1	7.6
Cc1ccc(-c2nc3s/c(=C\c4ccco4)c(=O)n3n2)cc1	4.5	5.9	-12.0	0.0908	-2.3	-0.7
Cc1ccc(C)c(N2CCN(C(=O)C3CCN(c4nc(C)cc(C)n4)CC3)CC2)c1	-0.5	0.7	-18.3	-5.63*	-16.3	1.0
Cn1cccc1/C=C1\CCC/C(=C\c2cccn2C)C1=O	136.4*[fluorescence artefact?]	9.9	-220.3	-13.1*	-11.6	4.5
CCc1cccc(CC)c1NC(=O)CN1CC(C)SC1=NC1CCCCC1 (centres undefined)	7.3	3.2	-2.0	-5.27*	-3.2	4.1
C=C(C)C(=O)Nc1cccc(C2=NOC3(C2)C[C@@H](C(N)=O)N(C(=O)CC(c2ccccc2)c2ccccc2)C3)c1 (some centres undefined)	·	·	·	-0.318	·	·
CCOC(=O)/C(C#N)=C\C1=C(N2CCCC2)CC(C)(CC)OC1 (centres undefined)	-0.2	-0.1	-4.2	2.25	-9.2	4.7
Cc1cccc(N(C(=O)Cn2nnc3ccccc32)C(C(=O)NCc2ccco2)c2ccncc2)c1 (centres undefined)	5.0	-2.4	-16.4	0.721	-9.2	6.4
O=C(CSCc1ccccc1)N/N=C/c1ccccc1OCc1ccccc1	11.1	-1.9	34.3	-2.54	-11.1	-6.0
Cc1ccc(C)c(N(CC(=O)NCc2ccc3c(c2)OCO3)C(=O)CCC(=O)Nc2ccccn2)c1	4.2	1.6	-0.1	·	-13.4	-0.1
CCCn1c(N2CCN(CC(=O)Nc3ccc4c(c3)OCCO4)CC2)nc2ccccc21	2.8	-1.2	-18.2	-4.54*	-1.3	-6.7
N/C(Cc1cccs1)=N\OC(=O)COc1ccc(Cl)cc1Cl	14.7	0.2	-3.6	0.253	-5.0	0.3
CCc1nnc(NC(=O)CSc2ncc(-c3ccccc3)n2CC)s1	5.7	3.0	6.6	-1.03	-10.5	-6.5
COc1ccccc1/C=C/C(=O)NCC(=O)N/N=C/c1cc(Br)ccc1OC	11.3	-2.4	10.6	-9.34*	8.2	-4.3
O=C(Nc1cccc(-c2cc3ccccc3oc2=O)c1)c1ccc(Br)o1	-2.5	2.8	-30.1	-0.884	-5.8	-1.0
O=C(C1CC1)N1CCc2cc(S(=O)(=O)N3CCOCC3)ccc21	12.5	-4.3	15.8	-0.167	68.6*	0.2
CCOC(=O)c1sc(NC(=O)Nc2ccc(Cl)cc2)nc1C	26.7	9.6	-5.5	0.112	-8.3	3.9
COc1ccccc1N1C(=O)c2cccc3c(C(=O)O)ccc(c23)C1=O	3.2	8.8	19.9	-0.617	-10.7	4.8
Cc1ccc2nc(NC(=O)C(NS(=O)(=O)c3cccc4nsnc34)C(C)C)sc2c1 (centres undefined)	12.6	8.0	5.0	-1.55	-11.7	3.2
O=C(Cc1cccs1)Nc1nnc(Cc2ccccc2)s1	-3.7	29.3*	-7.7	-2.11	-20.7	-3.9
O=C(Nc1ccccc1)c1[nH]ncc1[N+](=O)[O-]	4.2	-1.4	-22.1	-0.48	-13.5	5.6
COC(=O)c1ccccc1NC(=O)Cn1cnc2ccc(S(=O)(=O)N3CCC(C)CC3)cc2c1=O	·	·	·	-1.27	·	·
O=c1[nH]c2cc3c(cc2cc1CN(CCc1ccccc1)Cc1nnnn1CC1CCCO1)OCO3 (centres undefined)	41.1*	2.6	-2.3	-0.0854	1.8	-0.5

Screens (PubChem)
